Data from ChEMBL document CHEMBL1137702, “Identification of hydrolytically stable and selective P2Y(1) receptor agonists” (Eur J Med Chem, 2009).
Calls of active or inactive are those of the source. The rule behind the calls is not given here.

The molecules below were run against T1, Ectonucleotide pyrophosphatase/phosphodiesterase family member 1 (Homo sapiens) (UniProt P22413) (assay: Inhibition of human NPP1 expressed in human 293T cells).
T1 sequence (whole entry): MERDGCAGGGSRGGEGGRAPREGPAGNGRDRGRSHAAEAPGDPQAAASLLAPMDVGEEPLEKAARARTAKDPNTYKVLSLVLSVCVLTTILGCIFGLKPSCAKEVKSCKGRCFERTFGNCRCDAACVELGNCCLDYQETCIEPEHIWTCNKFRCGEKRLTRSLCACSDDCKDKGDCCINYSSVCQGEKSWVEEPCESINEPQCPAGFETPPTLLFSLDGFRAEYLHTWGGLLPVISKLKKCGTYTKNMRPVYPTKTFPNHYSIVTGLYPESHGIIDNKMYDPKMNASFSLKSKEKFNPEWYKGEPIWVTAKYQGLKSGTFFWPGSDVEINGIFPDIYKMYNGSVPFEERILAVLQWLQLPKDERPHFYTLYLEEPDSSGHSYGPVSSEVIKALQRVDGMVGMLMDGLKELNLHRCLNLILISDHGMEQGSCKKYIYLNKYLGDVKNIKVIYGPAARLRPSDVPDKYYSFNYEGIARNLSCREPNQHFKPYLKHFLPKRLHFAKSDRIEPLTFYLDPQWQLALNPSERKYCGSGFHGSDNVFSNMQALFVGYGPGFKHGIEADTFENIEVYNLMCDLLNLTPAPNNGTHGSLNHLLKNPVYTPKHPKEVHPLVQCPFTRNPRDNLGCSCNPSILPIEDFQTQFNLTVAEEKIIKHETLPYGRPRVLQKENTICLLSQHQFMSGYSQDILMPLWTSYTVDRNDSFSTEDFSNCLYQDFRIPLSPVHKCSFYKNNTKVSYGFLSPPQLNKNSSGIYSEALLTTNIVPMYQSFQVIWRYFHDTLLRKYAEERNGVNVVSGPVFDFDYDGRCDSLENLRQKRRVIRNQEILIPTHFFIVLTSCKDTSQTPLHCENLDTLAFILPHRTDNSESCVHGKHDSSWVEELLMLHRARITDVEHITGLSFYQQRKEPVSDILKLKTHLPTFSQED
Type: cell-based

Q: `BP(=O)(OC[C@H]1O[C@@H](n2cnc3c(N)nc(SC)nc32)[C@H](O)[C@@H]1O)OP(=O)(O)CP(=O)(O)O` (single isomer, unassigned; diastereomer B) was tested. Which Activity did it give?
A: inactive

Q: How did the Activity turn out when `BP(=O)(OC[C@H]1O[C@@H](n2cnc3c(N)ncnc32)[C@H](O)[C@@H]1O)OP(=O)(O)CP(=O)(O)O` (some centres undefined) was run?
A: inactive

These molecules were tested against P2Y purinoceptor 6 (Rattus norvegicus) (UniProt Q63371) (assay: Agonist activity at rat P2Y6 receptor expressed in human 1321N1 cells assessed as increase in intracellular calcium concentration at 100 uM by dual-excitation spectrofluorimetric analysis).
Sequence of P2Y purinoceptor 6 (Rattus norvegicus) (Q63371 whole entry): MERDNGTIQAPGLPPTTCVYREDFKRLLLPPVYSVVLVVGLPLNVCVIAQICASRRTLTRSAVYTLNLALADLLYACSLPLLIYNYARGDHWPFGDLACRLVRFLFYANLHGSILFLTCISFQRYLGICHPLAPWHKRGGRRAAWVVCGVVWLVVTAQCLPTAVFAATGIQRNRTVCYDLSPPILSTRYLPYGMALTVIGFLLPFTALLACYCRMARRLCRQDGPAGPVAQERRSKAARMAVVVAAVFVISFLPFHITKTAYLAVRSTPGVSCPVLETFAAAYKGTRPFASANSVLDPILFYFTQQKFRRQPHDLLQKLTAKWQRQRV
Type: functional, cell-based

Q: `BP(=O)(OC[C@H]1O[C@@H](n2cnc3c(N)nc(SC)nc32)[C@H](O)[C@@H]1O)OP(=O)(O)CP(=O)(O)O` (single isomer, unassigned; diastereomer B) was tested. Which Activity did it give?
A: Active

Each molecule was assayed against T2, Ectonucleoside triphosphate diphosphohydrolase 1 (Homo sapiens) (UniProt P49961) (assay: Activity of human NTPDase 1 expressed in human 293T cells assessed as drug hydrolysis at 100 uM after 20 mins relative to ATP).
T2 sequence (whole entry): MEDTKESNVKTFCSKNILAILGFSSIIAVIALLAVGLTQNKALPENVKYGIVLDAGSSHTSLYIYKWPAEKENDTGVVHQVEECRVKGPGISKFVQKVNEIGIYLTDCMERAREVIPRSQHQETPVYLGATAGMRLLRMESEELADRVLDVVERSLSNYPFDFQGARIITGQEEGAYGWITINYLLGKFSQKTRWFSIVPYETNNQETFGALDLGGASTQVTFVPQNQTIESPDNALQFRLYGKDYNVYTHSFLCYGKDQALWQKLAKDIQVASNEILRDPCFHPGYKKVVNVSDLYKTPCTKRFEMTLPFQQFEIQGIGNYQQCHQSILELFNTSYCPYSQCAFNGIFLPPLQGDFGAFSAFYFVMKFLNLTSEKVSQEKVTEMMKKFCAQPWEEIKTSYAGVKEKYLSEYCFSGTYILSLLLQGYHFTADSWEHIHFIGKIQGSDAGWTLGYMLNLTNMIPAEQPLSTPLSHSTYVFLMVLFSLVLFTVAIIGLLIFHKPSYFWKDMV
Type: cell-based
Design: scale not given: the % may be the effect or the level left
Procedure, shortened: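 Human NTPDase1, 2, 3 or 8 in crude extracts of transfected 293T cells, pre-incubated 3 min at 37 °C in Tris-Ringer buffer pH 7.4. […] Untransfected-cell extract activity subtracted.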

Q: With `BP(=O)(OC[C@H]1O[C@@H](n2cnc3c(N)nc(SC)nc32)[C@H](O)[C@@H]1O)OP(=O)(O)CP(=O)(O)O` (single isomer, unassigned; diastereomer B) as the molecule, how does the Activity read?
A: < 1%

Q: `BP(=O)(OC[C@H]1O[C@@H](n2cnc3c(N)ncnc32)[C@H](O)[C@@H]1O)OP(=O)(O)CP(=O)(O)O` (some centres undefined) was tested. Which Activity did it give?
A: 1%

What follows are molecules tested against P2Y purinoceptor 1 (Meleagris gallopavo) (UniProt P49652) (assay: Antagonist activity at turkey P2Y1 receptor expressed in human 1321N1 cells assessed as inhibition of 2-MeS-ADP-induced increase in intracellular calcium concentration by dual-excitation spectrofluorimetric analysis).
Sequence of P2Y purinoceptor 1 (Meleagris gallopavo) (P49652 whole entry): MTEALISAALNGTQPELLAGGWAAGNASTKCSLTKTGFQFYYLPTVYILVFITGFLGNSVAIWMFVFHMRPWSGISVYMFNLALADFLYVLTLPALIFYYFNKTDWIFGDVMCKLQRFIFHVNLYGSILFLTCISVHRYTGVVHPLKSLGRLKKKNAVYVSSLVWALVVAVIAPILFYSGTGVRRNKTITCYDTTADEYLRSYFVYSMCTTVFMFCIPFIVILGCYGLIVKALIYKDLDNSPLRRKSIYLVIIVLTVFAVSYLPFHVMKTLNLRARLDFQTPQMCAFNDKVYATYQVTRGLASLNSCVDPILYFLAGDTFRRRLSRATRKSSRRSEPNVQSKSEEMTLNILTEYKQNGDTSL
Type: functional, cell-based
Procedure, shortened: (§1)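 Fura-2-loaded suspensions of stably transfected 1321N1 cells were assayed at 37 °C in HEPES-buffered saline pH 7.4 with 1 mM Ca2+ and Mg2+. […] [Ca2+]i was read by dual-excitation spectrofluorometry.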

Q: For `BP(=O)(OC[C@H]1O[C@@H](n2cnc3c(N)nc(SC)nc32)[C@H](O)[C@@H]1O)OP(=O)(O)CP(=O)(O)O` (single isomer, unassigned; diastereomer B), which Activity is on record?
A: inactive

These molecules were tested against P2Y purinoceptor 6 (Rattus norvegicus) (UniProt Q63371) (assay: Antagonist activity at rat P2Y6 receptor expressed in human 1321N1 cells assessed as inhibition of UDP-induced increase in intracellular calcium concentration by dual-excitation spectrofluorimetric analysis).
Type: functional, cell-based
Procedure, shortened: as §1

Q: How did the Activity turn out when `BP(=O)(OC[C@H]1O[C@@H](n2cnc3c(N)nc(SC)nc32)[C@H](O)[C@@H]1O)OP(=O)(O)CP(=O)(O)O` (single isomer, unassigned; diastereomer B) was run?
A: inactive

Q: How did the Activity turn out when `BP(=O)(OC[C@H]1O[C@@H](n2cnc3c(N)ncnc32)[C@H](O)[C@@H]1O)OP(=O)(O)CP(=O)(O)O` (some centres undefined) was run?
A: inactive

The molecules below were run against P2Y purinoceptor 4 (Homo sapiens, UniProt P51582) (assay: Antagonist activity at human P2Y4 receptor expressed in human 1321N1 cells assessed as inhibition of UTP-induced increase in intracellular calcium concentration by dual-excitation spectrofluorimetric analysis).
Sequence of P2Y purinoceptor 4 (P51582 whole entry): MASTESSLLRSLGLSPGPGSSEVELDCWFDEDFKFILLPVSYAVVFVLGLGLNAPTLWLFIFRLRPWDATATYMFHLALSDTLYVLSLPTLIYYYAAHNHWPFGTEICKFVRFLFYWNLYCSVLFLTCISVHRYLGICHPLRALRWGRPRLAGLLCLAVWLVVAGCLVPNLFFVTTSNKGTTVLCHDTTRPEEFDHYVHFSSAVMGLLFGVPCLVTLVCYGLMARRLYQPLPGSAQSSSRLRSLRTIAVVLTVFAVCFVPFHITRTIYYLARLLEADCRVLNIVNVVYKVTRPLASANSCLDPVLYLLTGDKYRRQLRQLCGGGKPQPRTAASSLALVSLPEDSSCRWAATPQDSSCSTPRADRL
Type: functional, cell-based
Procedure, shortened: as §1

Q: How did the Activity turn out when `BP(=O)(OC[C@H]1O[C@@H](n2cnc3c(N)nc(SC)nc32)[C@H](O)[C@@H]1O)OP(=O)(O)CP(=O)(O)O` (single isomer, unassigned; diastereomer B) was run?
A: inactive

Q: How did the Activity turn out when `BP(=O)(OC[C@H]1O[C@@H](n2cnc3c(N)ncnc32)[C@H](O)[C@@H]1O)OP(=O)(O)CP(=O)(O)O` (some centres undefined) was run?
A: inactive

What follows are molecules tested against T2, Ectonucleoside triphosphate diphosphohydrolase 1 (Homo sapiens) (assay: Inhibition of human NTPDase 1 expressed in human 293T cells).
Type: cell-based

Q: `BP(=O)(OC[C@H]1O[C@@H](n2cnc3c(N)nc(SC)nc32)[C@H](O)[C@@H]1O)OP(=O)(O)CP(=O)(O)O` (single isomer, unassigned; diastereomer B) was tested. Which Activity did it give?
A: inactive

Q: Which Activity does the source give for `BP(=O)(OC[C@H]1O[C@@H](n2cnc3c(N)ncnc32)[C@H](O)[C@@H]1O)OP(=O)(O)CP(=O)(O)O` (some centres undefined) here?
A: inactive

What follows are molecules tested against P2Y purinoceptor 2 (Homo sapiens, UniProt P41231) (assay: Antagonist activity at human P2Y2 receptor expressed in human 1321N1 cells assessed as inhibition of UTP-induced increase in intracellular calcium concentration by dual-excitation spectrofluorimetric analysis).
Sequence of P2Y purinoceptor 2 (P41231 whole entry): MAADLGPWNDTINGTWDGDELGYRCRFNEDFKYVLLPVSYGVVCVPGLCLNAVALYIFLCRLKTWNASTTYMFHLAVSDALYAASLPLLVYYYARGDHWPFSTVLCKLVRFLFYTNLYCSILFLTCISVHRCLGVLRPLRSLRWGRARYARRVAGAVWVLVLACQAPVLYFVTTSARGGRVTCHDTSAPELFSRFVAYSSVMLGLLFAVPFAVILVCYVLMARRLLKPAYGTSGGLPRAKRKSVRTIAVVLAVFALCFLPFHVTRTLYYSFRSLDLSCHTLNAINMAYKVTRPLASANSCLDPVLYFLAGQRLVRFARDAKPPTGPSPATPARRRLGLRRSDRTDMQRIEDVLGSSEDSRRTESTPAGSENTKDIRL
Type: functional, cell-based
Procedure, shortened: as §1

Q: How did the Activity turn out when `BP(=O)(OC[C@H]1O[C@@H](n2cnc3c(N)nc(SC)nc32)[C@H](O)[C@@H]1O)OP(=O)(O)CP(=O)(O)O` (single isomer, unassigned; diastereomer B) was run?
A: inactive

Q: With `BP(=O)(OC[C@H]1O[C@@H](n2cnc3c(N)ncnc32)[C@H](O)[C@@H]1O)OP(=O)(O)CP(=O)(O)O` (some centres undefined) as the molecule, how does the Activity read?
A: inactive
